Results taken from article PMC2174413 (Environmental Health Perspectives, 2007).

Legend:
[1] = test system: 3′-phosphoadenosine 5′-phosphosulfate synthase 1 (PAPSS1) mRNA; assay: Real-time RT-PCR of PAPSS1 steady-state mRNA in treated TE 671 cells; type: cell-based, human; conditions: 24 hr, 0.005–0.5 μM, ΔΔCt method, HPRT1 internal standard
Procedure, shortened: (§1)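 TE 671 cells were pre-grown 72 hr in phenol red–free DMEM, plated at 4 ×10⁴ cells/well in 10% dialyzed FCS medium, equilibrated 24 hr, and dosed 24 hr (DMSO carrier, quadruplicate per dose). Total RNA (1 μg) was reverse-transcribed with poly T primers for 60 min at 42°C. SYBR Green qPCR used 60°C annealing, 44 cycles and a melt curve, with samples in quadruplicate; mean ± SE.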

[2] = test system: sulfite oxidase (SUOX) mRNA; assay: Real-time RT-PCR of SUOX steady-state mRNA in treated TE 671 cells; type: cell-based, human; conditions: 24 hr, 0.005–0.5 μM, ΔΔCt method, HPRT1 internal standard
Procedure, shortened: as §1

[3] = test system: cysteine dioxygenase type I (CDO1) mRNA; assay: Real-time RT-PCR of CDO1 steady-state mRNA in treated TE 671 cells; type: cell-based, human; conditions: 24 hr, 0.005–0.5 μM, ΔΔCt method, HPRT1 internal standard
Procedure, shortened: as §1

[4] = molecular target: T1, human DHEA sulfotransferase (SULT 2A1) (Homo sapiens, UniProt Q06520); assay: Inhibition of sulfation of tritiated DHEA by SULT 2A1 in human liver cytosol; type: biochemical
T1 sequence (Q06520 1-285): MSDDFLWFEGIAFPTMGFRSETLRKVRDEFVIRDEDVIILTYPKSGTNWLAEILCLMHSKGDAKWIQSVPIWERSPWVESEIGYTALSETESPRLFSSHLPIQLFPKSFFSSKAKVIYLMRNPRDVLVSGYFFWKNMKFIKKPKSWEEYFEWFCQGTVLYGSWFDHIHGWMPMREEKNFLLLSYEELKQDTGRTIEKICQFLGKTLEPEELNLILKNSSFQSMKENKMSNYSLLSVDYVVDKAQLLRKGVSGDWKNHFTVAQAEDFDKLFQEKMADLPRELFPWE

SULT 2A1 = conditions: read-out: Km of SULT 2A1 for DHEA; ref Chang et al. 2001; cited from earlier work

Oc1ccc(Cl)cc1Cl [2,4-dichlorophenol]
PAPSS1 mRNA expression level relative to undosed control [1]: did not show significant decreases | SUOX mRNA expression level relative to undosed control [2]: did not show significant decreases | CDO1 mRNA expression level relative to undosed control [3]: did not show significant decreases

Cc1cc(O)ccc1Cl [4-chloro-3-methylphenol]
PAPSS1 mRNA expression level relative to undosed control [1]: did not show significant decreases | SUOX mRNA expression level relative to undosed control [2]: did not show significant decreases | CDO1 mRNA expression level relative to undosed control [3]: did not show significant decreases

CCCCC(CC)COC(=O)c1ccccc1C(=O)OCC(CC)CCCC (stereo not drawn) [bis(2-ethylhexyl)phthalate]
PAPSS1 mRNA expression level relative to undosed control [1]: significant dose-dependent decreases | SUOX mRNA expression level relative to undosed control [2]: significant dose-dependent decreases

CCCCOC(=O)c1ccccc1C(=O)OCCCC [Dibutyl phthalate, dibutyl phthalate]
Ki [4]: 21.5 ± 1.4 µM

C[C@]12CC[C@H](O)CC1=CC[C@@H]1[C@@H]2CC[C@]2(C)C(=O)CC[C@@H]12 [DHEA, dehydroepiandrosterone]
Km (SULT 2A1): ~2 µM

CC(C)CCCCCCCOC(=O)c1ccccc1C(=O)OCCCCCCCC(C)C [Diisodecyl phthalate, diisodecyl phthalate]
PAPSS1 mRNA expression level relative to undosed control [1]: clear decreasing trend

bisphenol A dimethacrylate
PAPSS1 mRNA expression level relative to undosed control [1]: decreased in a dose-dependent manner | SUOX mRNA expression level relative to undosed control [2]: decreased in a dose-dependent manner | CDO1 mRNA expression level relative to undosed control [3]: did not affect

CC(C)(C)CC(C)(C)c1ccc(O)cc1 [4-tert-Octylphenol, 4-tert-octylphenol]
Ki [4]: 2.8 ± 0.1 µM

CC(C)(c1ccc(O)cc1)c1ccc(O)cc1 [Bisphenol A, bisphenol A]
Ki [4]: 16.3 ± 0.8 µM

CCCCCCCCCc1ccc(O)cc1 [4-n-Nonylphenol, 4-n-nonylphenol]
Ki [4]: 10.5 ± 0.6 µM | PAPSS1 mRNA expression level relative to undosed control [1]: very significant dose-dependent decrease
